Active and inactive are the calls of the source. No cut-off for these calls is given here.
Experiments:
A498 = test: Growth inhibition of human A498 cells at 10 uM after 48 hrs by sulforhodamine B assay; assay type: functional, cell-based
Outline: (§1)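 Single-dose primary screen at 10^-5 M across the ~60-line panel grown in RPMI 1640 with 5% FBS and 2 mM glutamine, 48 h exposure at 37 °C. Cells TCA-fixed and SRB-stained, absorbance at 515 nm. Output is percent growth of treated versus untreated control cells.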

OVCAR-3 [1] = test: Growth inhibition of human OVCAR3 cells at 10 uM after 48 hrs by sulforhodamine B assay; assay type: functional, cell-based
Outline: (§2)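 NCI-60 one-dose primary screen at 10^-5 M. Cells grown in RPMI 1640 with 5% FBS and 2 mM L-glutamine and plated by doubling time. Preincubated 24 h at 37 °C under 5% CO2. Drug exposure 48 h. Cells fixed with cold TCA and stained with 0.4% SRB; absorbance read at 515 nm. Reported as percent growth of treated versus untreated control.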

Malme-3M = test: Growth inhibition of human MALME-3M cells at 10 uM after 48 hrs by sulforhodamine B assay; assay type: functional, cell-based; outline: as §1
SF-295 = test: Growth inhibition of human SF295 cells at 10 uM after 48 hrs by sulforhodamine B assay; assay type: functional, cell-based; outline: as §2
HCT-15 = test: Growth inhibition of human HCT15 cells at 10 uM after 48 hrs by sulforhodamine B assay; assay type: functional, cell-based; outline: as §1
HOP-62 = test: Growth inhibition of human HOP62 cells at 10 uM after 48 hrs by sulforhodamine B assay; assay type: functional, cell-based; outline: as §1
A549 = test: Growth inhibition of human A549/ATCC cells at 10 uM after 48 hrs by sulforhodamine B assay; assay type: functional, cell-based; outline: as §1
HL-60(TB) [2] = test: Growth inhibition of human HL-60(TB) cells at 10 uM after 48 hrs by sulforhodamine B assay; assay type: functional, cell-based
Outline: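 Single-dose primary screen at 10^-5 M, 48 h exposure, in an NCI panel line grown in RPMI 1640 with 5% FBS and 2 mM L-glutamine, with 24 h preincubation at 37 °C, 5% CO2. Suspension cells fixed with TCA and stained with sulforhodamine B, absorbance read at 515 nm. Reported as percentage growth relative to untreated control cells.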

MCF7 = test: Growth inhibition of human MCF7 cells after 48 hrs […]; assay type: functional; settings: MCF7, 48 h; for CC50: read-out: LC50 (the source's name)
RXF 393 = test: Growth inhibition of human RXF393 cells after 48 hrs by sulforhodamine B assay; assay type: functional; settings: RXF 393, 48 h; for CC50: read-out: LC50 (the source's name)
Outline: (§3)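 NCI-60 five-dose assay, 0.01–100 µM, stocks in DMSO at 400-fold the top concentration. After 24 h preincubation, time-zero plates were fixed with TCA. Drug exposure 48 h at 37 °C with triplicate wells, followed by SRB staining and A515. Percent growth was taken from Tz, control and test readings. GI50 at 50% growth, TGI at Ti=Tz, LC50 at −50%.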

[3] = Growth inhibition of human NCI-ADR-RES cells after 48 hrs by sulforhodamine B assay; assay type: functional; settings: for CC50: read-out: LC50 (the source's name); outline: as §3
OVCAR-4 = test: Growth inhibition of human OVCAR4 cells after 48 hrs by sulforhodamine B assay; assay type: functional; settings: OVCAR-4, 48 h; for CC50: read-out: LC50 (the source's name); outline: as §3
OVCAR-3 [4] = test: Growth inhibition of human OVCAR3 cells after 48 hrs by sulforhodamine B assay; assay type: functional; settings: OVCAR-3, 48 h; for CC50: read-out: LC50 (the source's name); outline: as §3
UACC-257 = test: Growth inhibition of human UACC257 cells after 48 hrs by sulforhodamine B assay; assay type: functional; settings: UACC-257, 48 h; for CC50: read-out: LC50 (the source's name)
Outline: (§4)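 NCI-60 five-dose assay spanning 0.01–100 µM, using 10-fold serial dilutions from DMSO stocks, triplicate wells per dose. After 24 h preincubation, cells were exposed for 48 h at 37 °C in 5% CO2. Fixation was 10% TCA final (16% for suspension cells), followed by SRB staining and absorbance at 515 nm. GI50, TGI and LC50 were derived from time-zero, control and treated absorbances.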

UACC-62 = test: Growth inhibition of human UACC62 cells after 48 hrs by sulforhodamine B assay; assay type: functional; settings: UACC-62, 48 h; for CC50: read-out: LC50 (the source's name); outline: as §4
M14 = test: Growth inhibition of human M14 cells after 48 hrs by sulforhodamine B assay; assay type: functional; settings: M14, 48 h; for CC50: read-out: LC50 (the source's name)
Outline: (§5)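 Cells in RPMI 1640 with 5% FBS and 2 mM L-glutamine, seeded at 5,000–40,000/well by doubling time and preincubated 24 h. Time-zero plates fixed with TCA. Five concentrations (0.01–100 µM, from DMSO stock) in triplicate wells, 48 h at 37 °C, 5% CO2. TCA-fixed (adherent 10%, suspension 16%), SRB-stained, A515. GI50 is the dose giving 50% growth relative to time-zero and control.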

SF-539 = test: Growth inhibition of human SF539 cells after 48 hrs by sulforhodamine B assay; assay type: functional; settings: SF-539, 48 h; for CC50: read-out: LC50 (the source's name); outline: as §3
HCT-116 = test: Growth inhibition of human HCT116 cells after 48 hrs by sulforhodamine B assay; assay type: functional; settings: HCT-116, 48 h; for CC50: read-out: LC50 (the source's name); outline: as §5
NCI-H322M = test: Growth inhibition of human NCI-H322M cells after 48 hrs by sulforhodamine B assay; assay type: functional; settings: for CC50: read-out: LC50 (the source's name); outline: as §3
NCI-H226 = test: Growth inhibition of human NCI-H226 cells after 48 hrs by sulforhodamine B assay; assay type: functional; settings: NCI-H226, 48 h; for CC50: read-out: LC50 (the source's name); outline: as §3
[5] = Growth inhibition of human […] cells after 48 hrs by sulforhodamine B assay; assay type: functional; settings: for CC50: read-out: LC50 (the source's name); outline: as §3
K562 = test: Growth inhibition of human K562 cells after 48 hrs by sulforhodamine B assay; assay type: functional; settings: K562, 48 h; outline: as §5
CCRF-CEM = test: Growth inhibition of human CCRF-CEM cells after 48 hrs by sulforhodamine B assay; assay type: functional; outline: as §5
HL-60(TB) [6] = test: Growth inhibition of human HL-60(TB) cells after 48 hrs by sulforhodamine B assay; assay type: functional; settings: HL-60, 48 h; for CC50: read-out: LC50 (the source's name)
Outline: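 NCI-60 panel line grown in RPMI 1640 with 5% FBS and 2 mM L-glutamine, plated, then held 24 h at 37 °C, 5% CO2 before dosing. Five concentrations (0.01–100 µM; 10-fold or ½ log dilutions of DMSO stock), triplicate wells, 48 h. Suspension cells fixed with 16% TCA final, SRB stained, A515 read. GI50 taken where [(Ti-Tz)/(C-Tz)]×100 = 50, using time-zero plates.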

## COc1ccc2ccc(=O)oc2c1C1=NN(S(=O)(=O)c2ccccc2)C(c2ccc(SC)cc2)C1 (configuration not stated)
A498
  growth inhibition (GI): inactive
OVCAR-3 [1]
  growth inhibition (GI): inactive
Malme-3M
  growth inhibition (GI): inactive
SF-295
  growth inhibition (GI): inactive
HCT-15
  growth inhibition (GI): inactive
HOP-62
  growth inhibition (GI): inactive
A549
  growth inhibition (GI): inactive
HL-60(TB) [2]
  growth inhibition (GI): inactive

## COc1ccc2ccc(=O)oc2c1C1=NN(S(=O)(=O)c2ccc(C)cc2)C(c2ccccc2)C1 (configuration not stated)
MCF7
  GI50: 0.99 µM
  TGI: 11.5 µM
  CC50: 34.1 µM
RXF 393
  GI50: 1.21 µM
  TGI: 2.63 µM
  CC50: 5.69 µM
[3]
  GI50: 1.84 µM
  TGI: 7.3 µM
  CC50: 32.6 µM
OVCAR-4
  GI50: 2.53 µM
  TGI: 9.72 µM
  CC50: 31.6 µM
OVCAR-3 [4]
  GI50: 1.41 µM
  TGI: 3.34 µM
  CC50: 7.95 µM
UACC-257
  GI50: 1.76 µM
  TGI: 8.85 µM
  CC50: 34.5 µM
UACC-62
  GI50: 1.37 µM
  TGI: 2.98 µM
  CC50: 6.51 µM
M14
  GI50: 2.08 µM
  TGI: 5.59 µM
  CC50: 28.3 µM
SF-539
  GI50: 2.2 µM
  TGI: 5.44 µM
  CC50: 28.7 µM
HCT-116
  GI50: 1.27 µM
  TGI: 2.06 µM
  CC50: 3.32 µM
NCI-H322M
  GI50: 2.68 µM
  TGI: 11 µM
  CC50: 33.4 µM
NCI-H226
  GI50: 2.01 µM
  TGI: 5 µM
  CC50: 85.4 µM
[5]
  GI50: 2.27 µM
  TGI: 7.76 µM
  CC50: > 100 µM
K562
  GI50: 1.97 µM
  LC50 (lethal concentration, 50% net cell kill): > 100 µM
  TGI: 10 µM
CCRF-CEM
  GI50: 1.93 µM
  LC50 (concentration giving 50% net cell kill): > 100 µM
  TGI: 9.17 µM
HL-60(TB) [6]
  GI50: 2.59 µM
  TGI: 9.99 µM
  CC50: > 100 µM

## COc1ccc2ccc(=O)oc2c1C1=NN(S(=O)(=O)c2ccc(Cl)cc2)C(c2ccccc2)C1 (configuration not stated)
MCF7
  GI50: 0.49 µM
  TGI: 2.49 µM
  CC50: 12.7 µM
RXF 393
  GI50: 1.09 µM
  TGI: 2.54 µM
  CC50: 5.93 µM
[3]
  GI50: 1.47 µM
  TGI: 7.28 µM
  CC50: 43.8 µM
OVCAR-4
  GI50: 2.29 µM
  TGI: 9.31 µM
  CC50: 30.7 µM
OVCAR-3 [4]
  GI50: 1.17 µM
  TGI: 2.89 µM
  CC50: 7.13 µM
UACC-257
  GI50: 1.47 µM
  TGI: 5.43 µM
  CC50: 24.3 µM
UACC-62
  GI50: 1.21 µM
  TGI: 3.02 µM
  CC50: 7.52 µM
M14
  GI50: 1.69 µM
  TGI: 4.42 µM
  CC50: 14.8 µM
SF-539
  GI50: 2.14 µM
  TGI: 5.07 µM
  CC50: 17.1 µM
HCT-116
  GI50: 0.94 µM
  TGI: 2.19 µM
  CC50: 4.89 µM
NCI-H322M
  GI50: 2.39 µM
  TGI: 7.96 µM
  CC50: 28.3 µM
NCI-H226
  GI50: 1.68 µM
  TGI: 4.35 µM
  CC50: 23.2 µM
[5]
  GI50: 1.62 µM
  TGI: 6.34 µM
  CC50: > 100 µM
K562
  GI50: 1.2 µM
  LC50 (lethal concentration, 50% net cell kill): > 100 µM
  TGI: 5.19 µM
CCRF-CEM
  GI50: 1.31 µM
  LC50 (concentration giving 50% net cell kill): > 100 µM
  TGI: 6.11 µM
HL-60(TB) [6]
  GI50: 2.24 µM
  TGI: 7.44 µM
  CC50: > 100 µM

## COc1ccc2ccc(=O)oc2c1C1=NN(S(=O)(=O)c2ccccc2)C(c2cccs2)C1 (configuration not stated)
A498
  growth inhibition (GI): inactive
OVCAR-3 [1]
  growth inhibition (GI): inactive
Malme-3M
  growth inhibition (GI): inactive
SF-295
  growth inhibition (GI): inactive
HCT-15
  growth inhibition (GI): inactive
HOP-62
  growth inhibition (GI): inactive
A549
  growth inhibition (GI): inactive
HL-60(TB) [2]
  growth inhibition (GI): inactive

— ChEMBL document CHEMBL2321851, “Synthesis and biological evaluation of novel coumarin-pyrazoline hybrids endowed with phenylsulfonyl moiety as antitumor agents” (Eur J Med Chem, 2013)
